In ChEMBL document CHEMBL5678802, “Small-molecule p21-activated kinase inhibitor PF-3758309 is a potent inhibitor of oncogenic signaling and tumor growth” (Proc Natl Acad Sci U S A, 2010):
Activity calls are given as the source filed them. The calls are words filed in the database; no cut-off is given here.

Experiments:
NCI-H1666 = assay: Antiproliferative activity against human NCI-H1666 cells assessed as inhibition of cell proliferation incubated for 3 days by CellTiter-Glo Luminescent Cell Viability Assay; format: functional, cell-based; conditions: NCI-H1666, 72 h
Method in brief: (§1)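 Cells of each line were plated in 384-well plates on day 1 and exposed to compound from day 2 for 3 days. On day 5 all medium was aspirated. Viable cell number was read by CellTiter-Glo luminescence, which quantifies cellular ATP.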

NCI-H1755 = assay: Antiproliferative activity against human NCI-H1755 cells assessed as inhibition of cell proliferation incubated for 3 days by CellTiter-Glo Luminescent Cell Viability Assay; format: functional, cell-based; conditions: NCI-H1755, 72 h; method in brief: as §1
[1] = biological target: Ribosomal protein S6 kinase alpha-1 (Homo sapiens, UniProt Q15418); assay: Inhibition of human RSK1 assessed as inhibition constant in presence of ATP
Sequence of Ribosomal protein S6 kinase alpha-1 (Q15418 whole entry): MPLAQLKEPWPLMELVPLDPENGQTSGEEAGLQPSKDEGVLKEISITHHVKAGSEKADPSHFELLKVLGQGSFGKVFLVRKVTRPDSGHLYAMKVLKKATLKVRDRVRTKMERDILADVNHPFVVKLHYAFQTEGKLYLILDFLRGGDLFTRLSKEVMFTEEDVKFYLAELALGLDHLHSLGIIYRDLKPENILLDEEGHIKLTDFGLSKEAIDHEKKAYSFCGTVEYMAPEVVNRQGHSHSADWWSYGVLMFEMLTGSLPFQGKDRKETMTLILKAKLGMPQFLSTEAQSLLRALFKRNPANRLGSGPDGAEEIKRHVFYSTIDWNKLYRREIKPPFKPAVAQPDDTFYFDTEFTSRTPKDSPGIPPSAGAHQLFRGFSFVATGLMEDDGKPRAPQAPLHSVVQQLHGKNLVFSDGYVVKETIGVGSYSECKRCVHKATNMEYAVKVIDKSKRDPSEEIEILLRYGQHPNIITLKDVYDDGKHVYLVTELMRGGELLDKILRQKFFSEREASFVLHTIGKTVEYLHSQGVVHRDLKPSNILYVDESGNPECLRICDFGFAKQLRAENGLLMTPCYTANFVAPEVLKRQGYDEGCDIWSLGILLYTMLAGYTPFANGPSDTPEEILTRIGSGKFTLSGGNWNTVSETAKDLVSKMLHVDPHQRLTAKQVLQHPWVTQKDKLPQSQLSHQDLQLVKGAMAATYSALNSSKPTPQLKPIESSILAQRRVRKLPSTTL

[2] = biological target: Serine/threonine-protein kinase Chk2 (Homo sapiens, UniProt O96017); assay: Inhibition of human CHK2 in presence of ATP relative to control; conditions: concentration not given here
Sequence of Serine/threonine-protein kinase Chk2 (O96017 whole entry): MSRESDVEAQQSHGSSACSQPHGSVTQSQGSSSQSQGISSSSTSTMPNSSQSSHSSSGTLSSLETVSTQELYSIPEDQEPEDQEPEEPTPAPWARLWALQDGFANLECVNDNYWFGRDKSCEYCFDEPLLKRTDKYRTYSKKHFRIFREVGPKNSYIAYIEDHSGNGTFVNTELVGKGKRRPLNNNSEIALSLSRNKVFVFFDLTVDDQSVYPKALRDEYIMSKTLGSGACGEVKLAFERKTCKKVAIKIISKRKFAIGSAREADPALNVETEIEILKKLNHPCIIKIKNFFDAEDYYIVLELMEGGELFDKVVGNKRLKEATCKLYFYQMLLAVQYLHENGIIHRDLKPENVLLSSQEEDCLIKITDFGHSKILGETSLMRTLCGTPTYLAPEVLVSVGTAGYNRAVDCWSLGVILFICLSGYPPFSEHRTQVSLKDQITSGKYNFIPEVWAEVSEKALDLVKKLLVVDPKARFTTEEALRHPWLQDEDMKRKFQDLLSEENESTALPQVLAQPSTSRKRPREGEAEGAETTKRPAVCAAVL

BT-20 = assay: Antiproliferative activity against human BT-20 cells assessed as inhibition of cell proliferation incubated for 3 days by CellTiter-Glo Luminescent Cell Viability Assay; format: functional, cell-based; conditions: BT-20, 72 h
Method in brief: (§2)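 Cancer cell lines seeded in 384-well plates on day 1; compound added on day 2 and left for 3 days. On day 5 all medium was aspirated, and viable cells were quantified by CellTiter-Glo luminescence, which measures cellular ATP. Dose-dependent effects on proliferation were determined.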

HPAF-II = assay: Antiproliferative activity against human HPAF-II cells assessed as inhibition of cell proliferation incubated for 3 days by CellTiter-Glo Luminescent Cell Viability Assay; format: functional, cell-based; conditions: 72 h; method in brief: as §2
HCT-116 [3] = assay: Antitumor activity against human HCT-116 cells xenografted in nude mouse assessed as reduction in GSK3beta phosphorylation at S21 residue at 15 to 150 mg/kg/day administered via pump for 18 hrs by Reverse-Phase protein array analysis; format: functional, organism-based; conditions: dose 15-150 mg/kg/day
[4] = biological target: High affinity nerve growth factor receptor (Homo sapiens, UniProt P04629); assay: Inhibition of human TRKa in presence of ATP
Sequence of High affinity nerve growth factor receptor (P04629 whole entry): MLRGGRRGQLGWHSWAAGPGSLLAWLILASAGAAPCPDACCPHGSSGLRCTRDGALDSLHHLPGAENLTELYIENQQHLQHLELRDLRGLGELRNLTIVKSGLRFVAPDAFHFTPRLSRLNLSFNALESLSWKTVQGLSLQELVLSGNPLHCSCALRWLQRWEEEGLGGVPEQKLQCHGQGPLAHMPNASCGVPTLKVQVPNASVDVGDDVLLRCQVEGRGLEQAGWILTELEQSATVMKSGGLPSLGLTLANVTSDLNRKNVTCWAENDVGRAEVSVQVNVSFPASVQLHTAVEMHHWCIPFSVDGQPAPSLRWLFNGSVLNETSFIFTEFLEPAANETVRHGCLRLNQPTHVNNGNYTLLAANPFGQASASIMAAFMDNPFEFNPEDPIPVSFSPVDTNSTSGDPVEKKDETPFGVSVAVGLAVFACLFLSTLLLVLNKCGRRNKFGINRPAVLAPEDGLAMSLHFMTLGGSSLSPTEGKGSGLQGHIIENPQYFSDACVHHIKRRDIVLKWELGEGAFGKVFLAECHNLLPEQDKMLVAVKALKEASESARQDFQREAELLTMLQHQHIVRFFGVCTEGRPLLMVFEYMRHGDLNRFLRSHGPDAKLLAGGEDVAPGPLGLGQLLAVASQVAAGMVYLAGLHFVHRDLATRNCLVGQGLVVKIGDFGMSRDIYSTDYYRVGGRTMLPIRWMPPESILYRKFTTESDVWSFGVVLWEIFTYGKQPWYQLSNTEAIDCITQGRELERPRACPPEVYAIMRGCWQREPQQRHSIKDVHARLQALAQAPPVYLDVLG

[5] = biological target: Protein kinase C beta type (Homo sapiens, UniProt P05771); assay: Inhibition of human PKCbeta1 in presence of ATP by cellular assay
Sequence of Protein kinase C beta type (P05771 whole entry): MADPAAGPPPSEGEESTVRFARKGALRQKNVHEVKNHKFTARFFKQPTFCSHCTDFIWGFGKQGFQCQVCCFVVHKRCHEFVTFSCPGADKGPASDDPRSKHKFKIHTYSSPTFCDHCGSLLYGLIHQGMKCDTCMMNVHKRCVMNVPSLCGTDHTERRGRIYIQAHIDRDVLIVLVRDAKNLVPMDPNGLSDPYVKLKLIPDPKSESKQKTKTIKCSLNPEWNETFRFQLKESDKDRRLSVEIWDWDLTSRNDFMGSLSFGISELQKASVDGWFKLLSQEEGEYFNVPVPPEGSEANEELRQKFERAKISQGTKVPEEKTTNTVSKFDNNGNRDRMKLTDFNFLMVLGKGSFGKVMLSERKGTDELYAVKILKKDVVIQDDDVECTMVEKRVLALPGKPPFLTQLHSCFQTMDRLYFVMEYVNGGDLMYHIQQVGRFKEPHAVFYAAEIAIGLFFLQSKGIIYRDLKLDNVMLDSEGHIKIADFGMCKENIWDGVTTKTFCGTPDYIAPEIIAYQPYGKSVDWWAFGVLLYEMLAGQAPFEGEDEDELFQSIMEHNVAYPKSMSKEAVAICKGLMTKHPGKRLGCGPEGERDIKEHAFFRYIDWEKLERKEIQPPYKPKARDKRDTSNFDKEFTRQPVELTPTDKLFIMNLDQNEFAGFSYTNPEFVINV

A549 = assay: cells; conditions: Homo sapiens, A549, 144 h
PANC-1 = assay: Antiproliferative activity against human PANC-1 cells assessed as inhibition of cell proliferation incubated for 3 days by CellTiter-Glo Luminescent Cell Viability Assay; format: functional, cell-based; conditions: PANC-1, 72 h; method in brief: as §1
HCT-116 [6] = assay: Antitumor activity against human HCT-116 cells xenografted in nude mouse assessed as reduction in Ki67 administered orally twice daily for 6 days by immunohistochemical analysis; format: functional; conditions: dose 15-25 mg/kg, route po, time 6.0 day
NCI-H1395 = assay: Inhibition of anchorage independent cell growth in human NCI-H1395 cells incubated for 6 days by Alamar blue reagent based fluorescence plate reader analysis; format: functional; conditions: NCI-H1395, 144 h
[7] = Antiproliferative activity against human 184A1 cells assessed as inhibition of cell proliferation incubated for 3 days by CellTiter-Glo Luminescent Cell Viability Assay; format: functional, cell-based; conditions: 184A1, 72 h; method in brief: as §2
[8] = Drug exposure in nude mouse xenografted with human HCT-116 cells at 1.1 to 3.3 mg/kg, sc administered for 6 days; format: ADME, organism-based; conditions: in vivo, dose 1.1-3.3 mg/kg, time 6 day, read-out: Drug uptake
MDA-MB-361 = assay: Antiproliferative activity against human MDA-MB-361 cells assessed as inhibition of cell proliferation incubated for 3 days by CellTiter-Glo Luminescent Cell Viability Assay; format: functional, cell-based; conditions: MDA-MB-361, 72 h; method in brief: as §2
NCI-H1651 = assay: Antiproliferative activity against human NCI-H1651 cells assessed as inhibition of cell proliferation incubated for 3 days by CellTiter-Glo Luminescent Cell Viability Assay; format: functional, cell-based; conditions: NCI-H1651, 72 h; method in brief: as §2
Calu-6 = assay: Antiproliferative activity against human Calu-6 cells assessed as inhibition of cell proliferation incubated for 3 days by CellTiter-Glo Luminescent Cell Viability Assay; format: functional, cell-based; conditions: Calu-6, 72 h; method in brief: as §2
[9] = Cytotoxicity against primary hepatocyte (unknown origin) assessed as inhibition of cell proliferation incubated for 3 days by CellTiter-Glo Luminescent Cell Viability Assay; format: toxicity, cell-based; conditions: primary hepatocytes
[10] = biological target: T1, cGMP-dependent protein kinase 1 (Homo sapiens, UniProt Q13976); assay: Inhibition of human PRKG1 assessed as inhibition constant in presence of ATP
T1 sequence (Q13976 whole entry): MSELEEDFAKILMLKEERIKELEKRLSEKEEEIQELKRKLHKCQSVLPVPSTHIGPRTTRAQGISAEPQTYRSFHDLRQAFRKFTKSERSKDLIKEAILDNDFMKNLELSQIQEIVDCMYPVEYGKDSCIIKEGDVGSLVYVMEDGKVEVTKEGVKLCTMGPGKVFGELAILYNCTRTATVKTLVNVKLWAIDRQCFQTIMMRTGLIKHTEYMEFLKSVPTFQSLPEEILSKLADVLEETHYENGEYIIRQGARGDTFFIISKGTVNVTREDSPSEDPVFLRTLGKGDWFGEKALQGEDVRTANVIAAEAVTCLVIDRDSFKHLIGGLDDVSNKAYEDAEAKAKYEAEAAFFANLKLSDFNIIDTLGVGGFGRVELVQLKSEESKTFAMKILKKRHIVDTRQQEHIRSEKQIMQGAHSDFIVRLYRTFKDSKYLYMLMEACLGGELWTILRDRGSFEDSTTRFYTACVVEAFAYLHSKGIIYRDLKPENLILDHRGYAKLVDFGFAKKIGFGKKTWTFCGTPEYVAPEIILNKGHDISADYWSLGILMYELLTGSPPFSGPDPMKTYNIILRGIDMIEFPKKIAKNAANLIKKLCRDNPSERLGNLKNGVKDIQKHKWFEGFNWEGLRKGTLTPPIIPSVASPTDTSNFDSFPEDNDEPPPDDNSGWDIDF

[11] = biological target: AMP-activated protein kinase (AMPK) alpha-1/beta-1/gamma-1 (Homo sapiens, UniProt P54619+Q13131+Q9Y478); assay: Inhibition of human AMPK alpha1/beta1/gamma1 assessed as inhibition constant in presence of ATP; format: protein-complex assay
[12] = Inhibition of YFP/YFP variant coding sequence fused ARF1/gamma-COP (unknown origin) expressed in HEK293 cells incubated for 8 to 24 hrs by fluorescence based analysis; format: cell-based, Homo sapiens
[13] = biological target: Tumour suppressor p53/oncoprotein Mdm2 (Homo sapiens, UniProt P04637+Q00987); assay: Inhibition of YFP/YFP variant coding sequence fused p53/Mdm2 (unknown origin) expressed in HEK293 cells incubated for 8 to 24 hrs by fluorescence based analysis; format: cell-based
Sequence of Tumour suppressor p53/oncoprotein Mdm2 (P04637 whole entry, looked up, stated change not applied, the tested form may be a part): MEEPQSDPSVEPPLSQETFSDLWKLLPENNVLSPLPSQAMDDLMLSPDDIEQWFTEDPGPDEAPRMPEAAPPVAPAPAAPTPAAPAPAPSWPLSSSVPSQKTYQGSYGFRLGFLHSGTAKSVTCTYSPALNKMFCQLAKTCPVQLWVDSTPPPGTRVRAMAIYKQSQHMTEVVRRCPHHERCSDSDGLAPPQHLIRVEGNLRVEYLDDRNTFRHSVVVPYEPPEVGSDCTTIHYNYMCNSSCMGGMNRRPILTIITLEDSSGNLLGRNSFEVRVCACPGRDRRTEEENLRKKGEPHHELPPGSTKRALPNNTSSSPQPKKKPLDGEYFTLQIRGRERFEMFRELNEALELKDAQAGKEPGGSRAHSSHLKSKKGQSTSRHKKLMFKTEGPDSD
Sequence of Tumour suppressor p53/oncoprotein Mdm2 (Q00987 whole entry, looked up, stated change not applied, the tested form may be a part): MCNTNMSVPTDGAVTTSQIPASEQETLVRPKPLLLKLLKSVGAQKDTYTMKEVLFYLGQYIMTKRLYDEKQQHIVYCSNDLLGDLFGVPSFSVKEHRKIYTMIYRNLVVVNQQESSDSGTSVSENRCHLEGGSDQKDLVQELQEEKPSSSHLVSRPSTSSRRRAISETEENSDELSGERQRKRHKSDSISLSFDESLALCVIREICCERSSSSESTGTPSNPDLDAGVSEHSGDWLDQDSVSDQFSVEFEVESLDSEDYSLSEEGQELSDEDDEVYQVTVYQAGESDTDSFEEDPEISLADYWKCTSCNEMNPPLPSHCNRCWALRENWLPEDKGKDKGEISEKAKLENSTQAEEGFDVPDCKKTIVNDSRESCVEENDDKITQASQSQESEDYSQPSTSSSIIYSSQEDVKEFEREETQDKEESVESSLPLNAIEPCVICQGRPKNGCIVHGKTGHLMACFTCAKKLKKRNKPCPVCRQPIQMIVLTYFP

COLO 205 = assay: Antiproliferative activity against human COLO 205 cells assessed as inhibition of cell proliferation incubated for 3 days by CellTiter-Glo Luminescent Cell Viability Assay; format: functional, cell-based; conditions: COLO 205, 72 h; method in brief: as §2
[14] = biological target: Ribosomal protein S6 kinase alpha-2 (Homo sapiens, UniProt Q15349); assay: Inhibition of human RSK3 in presence of ATP relative to control; conditions: concentration not given here
Sequence of Ribosomal protein S6 kinase alpha-2 (Q15349 whole entry): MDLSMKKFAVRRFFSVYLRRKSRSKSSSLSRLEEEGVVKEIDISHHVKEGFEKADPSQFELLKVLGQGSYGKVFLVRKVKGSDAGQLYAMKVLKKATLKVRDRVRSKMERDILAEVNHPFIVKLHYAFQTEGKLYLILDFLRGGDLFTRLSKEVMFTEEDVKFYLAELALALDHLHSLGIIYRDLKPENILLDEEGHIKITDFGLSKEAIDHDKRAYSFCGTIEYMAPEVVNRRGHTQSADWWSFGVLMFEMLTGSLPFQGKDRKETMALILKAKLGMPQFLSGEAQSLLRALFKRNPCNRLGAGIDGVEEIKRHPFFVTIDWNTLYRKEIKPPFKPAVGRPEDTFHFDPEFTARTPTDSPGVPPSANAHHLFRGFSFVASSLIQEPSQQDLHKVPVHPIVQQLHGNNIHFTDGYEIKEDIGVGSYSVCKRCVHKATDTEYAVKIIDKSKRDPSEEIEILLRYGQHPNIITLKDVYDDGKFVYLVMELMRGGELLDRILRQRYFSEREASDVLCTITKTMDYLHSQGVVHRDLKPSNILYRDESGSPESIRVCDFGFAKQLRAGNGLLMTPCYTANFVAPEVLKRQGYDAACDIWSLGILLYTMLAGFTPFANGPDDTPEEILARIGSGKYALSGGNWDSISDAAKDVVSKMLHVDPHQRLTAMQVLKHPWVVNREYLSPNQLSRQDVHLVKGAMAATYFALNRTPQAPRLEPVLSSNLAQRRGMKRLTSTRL

IC50 (NCI-H1666): 3.8 nM | IC50 (NCI-H1755): 15 nM | Ki [1]: 5 nM | inhibition [2]: 103% | IC50 (BT-20): 81.7 nM | IC50 [4]: 513 nM | IC50 [5]: 2490 nM | IC50 (A549): 27.4 nM | IC50 (PANC-1): 856 nM | IC50 (NCI-H1395): 7.62 nM | concentration at 144 h [8]: 0.14 nM | IC50 (MDA-MB-361): 6.9 nM | IC50 (NCI-H1651): 20 nM | IC50 (Calu-6): 7.3 nM | Ki [10]: 15 nM | Ki [11]: 5 nM | IC50 [12]: 7.9 nM | IC50 [13]: 5.6 nM | IC50 (COLO 205): 2.8 nM | inhibition [14]: 98%
Compound: Cc1nc(Nc2n[nH]c3c2CN(C(=O)N[C@H](CN(C)C)c2ccccc2)C3(C)C)c2sccc2n1 [PF-03758309]
IC50 (HPAF-II): 517 nM | Activity (HCT-116 [3]): Active | Activity (HCT-116 [6]): Dose-Dependent Effect | IC50 [7]: 0.83 nM | IC50 at 3 days [9]: > 1000 nM
